LMPTP block: LMPTP phosphatase inhibitors, primary screen, biochemical, fluorescence intensity, uHTS | Low molecular weight phosphotyrosine protein phosphatase (Homo sapiens), P24666 | recombinant LMPTP-A, OMFP fluorogenic substrate | inhibition, % at 20 µM | actives 0.22% (n = 360,000);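 active means compounds that cut the enzyme signal by at least half of the control window in the single-dose screen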
Target sequence (P24666 whole entry, looked up): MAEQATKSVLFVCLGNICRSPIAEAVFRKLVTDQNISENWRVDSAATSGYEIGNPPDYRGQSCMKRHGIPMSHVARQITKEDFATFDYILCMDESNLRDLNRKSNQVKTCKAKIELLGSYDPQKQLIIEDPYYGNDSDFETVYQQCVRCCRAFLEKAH
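Test system – LMPTP-A phosphatase enzyme · Quantity – 0.625 nM LMPTP-A final · Reagent – OMFP substrate, 400 µM final · Dosing – one test concentration per compound, 20 µM, with 3% DMSO overall · Timing – 50 min enzyme reaction at room temperature, protected from light · Detection – fluorescence intensity · Controls – substrate-only low control, DMSO enzyme-plus-substrate high control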
SUMO1 PPI mod: modulators of SUMO1 protein-protein interactions, primary screen, biochemical, uHTS; SUMO1 binding to a labelled peptide, TR-FRET, 1 h; Small ubiquitin-related modifier 1 (Homo sapiens), P63165; actives 0.33% (n = 360,000); inhibition, % at 20 µM; in the data active means inhibition above about 37%
Rpn11 block: Rpn11 (PSMD14) deubiquitinase inhibitors, primary screen, biochemical, fluorescence polarization, uHTS; 26S proteasome non-ATPase regulatory subunit 14 (Homo sapiens), O00487; human 26S proteasome, Ub4-pepOG fluorescence polarization; 20S core pre-blocked with epoxomicin; inhibition, % at 20 µM; actives 0.59% (n = 360,000); AID 588493, 2011;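 active means inhibition at 20 µM, scaled to each plate's controls, above about 33%, limit read from the data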
Target sequence (O00487 whole entry, looked up): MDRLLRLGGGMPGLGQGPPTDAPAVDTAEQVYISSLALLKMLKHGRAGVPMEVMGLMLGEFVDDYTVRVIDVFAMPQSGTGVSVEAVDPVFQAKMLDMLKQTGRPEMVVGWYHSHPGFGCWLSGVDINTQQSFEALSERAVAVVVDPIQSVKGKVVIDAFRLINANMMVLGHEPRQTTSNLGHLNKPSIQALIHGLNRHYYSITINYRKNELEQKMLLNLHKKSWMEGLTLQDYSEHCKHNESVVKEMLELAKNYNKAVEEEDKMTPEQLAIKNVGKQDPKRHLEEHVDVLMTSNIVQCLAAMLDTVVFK
DNMT1 inh: human DNMT1 methyltransferase inhibitors, primary screen, biochemical, molecular beacon, fluorescence, HinP1I cleavage, uHTS | DNA (cytosine-5)-methyltransferase 1 (Homo sapiens), P26358 | inhibition (reported as % activation of signal), % at 10 µM | actives 0.83% (n = 360,000) | AID 588458, 2011; in the data active means inhibition above about 50%
STEP inh: STEP phosphatase inhibitors, primary screen, biochemical, fluorescence intensity, uHTS; AID 588621, 2011; recombinant STEP, OMFP fluorogenic substrate; inhibition, % at 20 µM; actives 0.25% (n = 360,000);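 active means inhibition at 20 µM, scaled per plate between control wells, above about 37%, limit read from the data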
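System: isolated STEP enzyme; schedule: 20 min enzyme reaction at room temperature, protected from light; medium: Bis-Tris buffer pH 6.0, 2.5 mM DTT, 0.005% Tween 20; signal: fluorescence, 480/540 nm; dosing: single compound dose of 20 µM, 1% DMSO final; also added: OMFP substrate, 25 µM final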
Scp-1 inhibitor: Scp-1 phosphatase inhibitors, primary screen, biochemical, colorimetric, uHTS | Carboxy-terminal domain RNA polymerase II polypeptide A small phosphatase 1 (Homo … | Recombinant Scp1, phosphopeptide, malachite green phosphate absorbance | inhibition, % at 20 µM | actives 0.88% (n = 340,000) | AID 493091, 2011;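 active means inhibition above about 50% at 20 µM, limit read from the data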
Target sequence (Q9GZU7 76-261 limits assumed): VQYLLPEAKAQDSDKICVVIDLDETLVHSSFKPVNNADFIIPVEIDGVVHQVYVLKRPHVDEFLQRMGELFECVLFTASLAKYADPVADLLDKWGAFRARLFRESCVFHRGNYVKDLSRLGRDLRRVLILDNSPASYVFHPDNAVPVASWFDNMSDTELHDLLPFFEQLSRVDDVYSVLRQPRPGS
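Assay system: SCP-1 catalytic fragment, aa 76-261 | Buffer or medium: Tris acetate buffer pH 5.5 with MgCl2 and Tween-20 | Compound: One concentration, 20 µM, with 1.0% DMSO | Also added: Phospho 17-mer peptide substrate | Signal: Absorbance at 630 nm | Incubation: 45 min enzyme reaction at room temperature | Measure: % inhibition of SCP-1 phosphate liberation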
Scp-1 conf: Scp-1 phosphatase inhibitors, retest, confirmation, biochemical, colorimetric, single concentration | shares compounds with Scp-1 inhibitor | recombinant SCP-1 catalytic domain, phosphate release, malachite green absorbance | inhibition, % at 20 µM | actives 61% (n = 2,500)
MG interference: colorimetric readout interference by compounds, confirmation, artefact control for Scp-1 inhibitor project, biochemical, single concentration. shares compounds with Scp-1 inhibitor. Colorimetric interference counterscreen, malachite green absorbance 630 nm. apparent inhibition (interference), % at 20 µM. 2,500 tested, under 10 active;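 further: compounds added after enzyme reaction finished so only phosphate colour detection is probed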
Scp-1 Tm shift: Scp-1 binding by thermal shift, confirmation, orthogonal assay for Scp-1 inhibitor project, biophysical, differential scanning fluorimetry; Recombinant SCP1, Sypro Orange thermal shift Tm; AID 540329, 2011; shares compounds with Scp-1 inhibitor; actives 25% (n = 1,500); thermal shift relative to vanadate control, % at 40 µM;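 active means substances whose mean melting-temperature shift, as a percentage of the reference inhibitor's shift, reaches about 5.3%, limit read from the data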
Hits are given with their value. Only some compounds are listed: those with a hit (about 2.3% of all), similar ones and a draw of the others.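 How the source made its calls, unless noted: active means inhibition of at least 30% at 20 µM; inactive means the rest.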

Cc1ccc(S(=O)(=O)N(CCCO)CC(O)CON=C2c3ccccc3-c3ccccc32)cc1 (stereo unspecified) was read as LMPTP block inactive, SUMO1 PPI mod inactive, Rpn11 block inactive, DNMT1 inh inactive, STEP inh inactive, Scp-1 inhibitor 61.1, Scp-1 conf inactive and MG interference inactive.
For CCN1C(=O)[C@H]2[C@@H](c3ccc(-c4cccc(Cl)c4)c(OC)c3)N3CCCC[C@@]3(C(=O)OC)[C@H]2C1=O the results were LMPTP block inactive, SUMO1 PPI mod inactive, Rpn11 block inactive, DNMT1 inh inactive, STEP inh inactive and Scp-1 inhibitor inactive.
Screening Cc1cc(C)n(-c2nc(N(c3ccccc3)c3ccccc3)nc(-n3nc(C)cc3C)n2)n1 returned LMPTP block inactive, SUMO1 PPI mod inactive, Rpn11 block inactive, DNMT1 inh inactive, STEP inh inactive and Scp-1 inhibitor inactive.
For O=c1[nH]c2cc3c(cc2cc1CN(Cc1cccnc1)Cc1nnnn1Cc1ccco1)OCCO3 the results were LMPTP block inactive, SUMO1 PPI mod inactive, Rpn11 block inactive, DNMT1 inh inactive, STEP inh inactive, Scp-1 inhibitor 83.8, Scp-1 conf inactive and MG interference inactive.
COc1cccc(C(=O)NNC(=O)c2ccc(NS(=O)(=O)c3cccs3)cc2)c1OC was read as LMPTP block inactive, SUMO1 PPI mod inactive, Rpn11 block inactive, DNMT1 inh inactive, STEP inh inactive and Scp-1 inhibitor inactive.
Screening COc1ccccc1Oc1nc2c(c(=O)n(Cc3ccccc3F)c(=O)n2C)n1C returned LMPTP block inactive, SUMO1 PPI mod inactive, Rpn11 block inactive, DNMT1 inh inactive, STEP inh inactive, Scp-1 inhibitor 68, Scp-1 conf inactive and MG interference inactive.
`COc1ccc(-n2nc(C(=O)NCC(=O)NC3CCCCC3)c3ccccc3c2=O)cc1` gave LMPTP block inactive, SUMO1 PPI mod inactive, Rpn11 block inactive, DNMT1 inh inactive, STEP inh inactive and Scp-1 inhibitor inactive.
`Cn1c(=O)cc(SCC(=O)NCc2ccc(F)cc2)c2ccccc21` gave LMPTP block inactive, SUMO1 PPI mod inactive, Rpn11 block inactive, DNMT1 inh inactive, STEP inh inactive, Scp-1 inhibitor inactive, Scp-1 conf inactive and MG interference inactive.
Screening Clc1ccccc1-c1nn2c(-c3ccccn3)nnc2s1 returned LMPTP block inactive, SUMO1 PPI mod inactive, Rpn11 block inactive, DNMT1 inh inactive, STEP inh inactive and Scp-1 inhibitor inactive.
Screening COc1ccc(N2CCN(C(=O)c3cccnc3)CC2)c([N+](=O)[O-])c1 returned LMPTP block inactive, SUMO1 PPI mod inactive, Rpn11 block inactive, DNMT1 inh inactive, STEP inh inactive and Scp-1 inhibitor inactive.
For Cc1cc2oc(C(=O)Nc3ccc(S(=O)(=O)Nc4nccs4)cc3)cc(=O)c2cc1Cl the results were LMPTP block inactive, SUMO1 PPI mod inactive, Rpn11 block inactive, DNMT1 inh inactive, STEP inh inactive, Scp-1 inhibitor 52, Scp-1 conf inactive and MG interference inactive.
Screening COc1cc(NC(=O)c2c(Cl)cnn2C)c(OC)cc1Cl returned LMPTP block inactive, SUMO1 PPI mod inactive, Rpn11 block inactive, DNMT1 inh inactive, STEP inh inactive and Scp-1 inhibitor inactive.
For COc1cccc(-n2nnc3c(=O)n(CC(=O)Nc4ccccc4C)cnc32)c1 the results were LMPTP block inactive, SUMO1 PPI mod inactive, Rpn11 block inactive, DNMT1 inh inactive, STEP inh inactive and Scp-1 inhibitor inactive.
For C[C@H](CO)N1C[C@H](C)[C@@H](CN(C)C(=O)Nc2ccc(C(F)(F)F)cc2)Oc2c(NC(=O)c3ccncc3)cccc2C1=O the results were LMPTP block inactive, SUMO1 PPI mod inactive, Rpn11 block inactive, DNMT1 inh inactive, STEP inh inactive, Scp-1 inhibitor 88, Scp-1 conf inactive and MG interference inactive.
Screening CCC1(CC)NC(=O)N(CC(=O)OCC(=O)Nc2ccccc2OC(F)F)C1=O returned LMPTP block inactive, SUMO1 PPI mod inactive, Rpn11 block inactive, DNMT1 inh inactive, STEP inh inactive, Scp-1 inhibitor inactive, Scp-1 conf inactive and MG interference inactive.
For CC(C(=O)Nc1cc([N+](=O)[O-])ccc1Cl)N1CCN(c2ccc(O)cc2)CC1 (stereo unspecified) the results were LMPTP block inactive, SUMO1 PPI mod inactive, Rpn11 block inactive, DNMT1 inh inactive, STEP inh inactive, Scp-1 inhibitor 57, Scp-1 conf inactive and MG interference inactive.
For Cc1c(C(=O)N(C)CCCCN2CCOCC2)oc2c(F)cccc12 the results were LMPTP block inactive, SUMO1 PPI mod inactive, Rpn11 block inactive, DNMT1 inh inactive, STEP inh inactive and Scp-1 inhibitor inactive.
`O=C1CCN(Cc2ccccc2)S(=O)(=O)c2ccccc21` gave LMPTP block inactive, SUMO1 PPI mod inactive, Rpn11 block inactive, DNMT1 inh inactive, STEP inh inactive, Scp-1 inhibitor 68, Scp-1 conf 63, MG interference inactive and Scp-1 Tm shift inactive.
`CC(C)[C@H](NS(=O)(=O)c1cccc(C(F)(F)F)c1)C(=O)OCC(=O)NC(=O)NCc1ccco1` gave LMPTP block inactive, SUMO1 PPI mod inactive, Rpn11 block inactive, DNMT1 inh inactive, STEP inh inactive and Scp-1 inhibitor inactive.
CCCN=C1N(C)C[C@@H]2[C@@H]3C(=O)N(C)C(=O)[C@@H]3[C@](C)(C(=O)OC)N12 was read as LMPTP block inactive, SUMO1 PPI mod inactive, Rpn11 block inactive, DNMT1 inh inactive, STEP inh inactive and Scp-1 inhibitor inactive.

Screening results deposited in PubChem BioAssay by Sanford-Burnham Center for Chemical Genomics.
